Results reported in ChEMBL document CHEMBL2157980, “Discovery of SCH 900229, a Potent Presenilin 1 Selective γ-Secretase Inhibitor for the Treatment of Alzheimer's Disease” (ACS Med Chem Lett, 2012).
The source made the active and inactive calls. The rule behind the calls is not given here.

Experiments:
[1] = Half life in monkey at 5 mg/kg, po administered with 0.4% HPMC; conditions: rhesus monkey, in vivo
Canis familiaris [2] = species on record: Canis familiaris; assay: Antialzheimer activity in dog assessed as decrease of amyloid beta-40 level in CSF; assay type: functional, organism-based; conditions: Canis lupus familiaris
Presenilin-1 [3] = biological target: T1, Presenilin-1 (Homo sapiens, UniProt P49768); assay: Inhibition of PS1 gamma-secretase assessed as reduction of amyloid beta-40 production by membrane based assay
In short: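 Aβ40 production was measured in a membrane-based assay. IC50 was the average of at least two measurements, with standard deviation 20%.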

Mus musculus [4] = assay: Toxicity in po dosed transgenic CRND8 mouse assessed as intestinal goblet cell hyperplasia administered bid for 6 days; assay type: organism-based; conditions: in vivo, 144 h
In short: (§1)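 In the same subchronic design (oral BID dosing for 6 days in CRND8 mice), Notch-related effects were examined as thymus size reduction and intestinal goblet cell hyperplasia.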

Canis familiaris [5] = species on record: Canis familiaris; assay: Antialzheimer activity in dog assessed as decrease of amyloid beta-40 level in plasma; assay type: functional, organism-based; conditions: Canis lupus familiaris
[6] = Tmax in monkey at 5 mg/kg, po administered with 0.4% HPMC; conditions: rhesus monkey, in vivo
[7] = Clearance in dog at 2.5 mg/kg, iv administered with 0.4% HPMC; assay type: ADME, organism-based, Canis lupus familiaris; set-up: dose 2.5 mg/kg, route intravenous; conditions: in vivo
In short: (§2)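 CL and Vd(ss) came from iv administration at 5 mg/kg in rat and 2.5 mg/kg each in monkey and dog. Values are averages of three animals per species.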

[8] = Half life in dog at 5 mg/kg, po administered with 0.4% HPMC; conditions: in vivo
Mus musculus [9] = assay: Antialzheimer activity in po dosed transgenic CRND8 mouse assessed as decrease of amyloid beta-40 level in cortex administered bid for 6 days; assay type: functional; conditions: 144 h
In short: (§3)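 In a subchronic study, CRND8 mice were dosed orally BID for 6 days. Aβ40 lowering in plasma and cortex was measured, and ED50 was derived.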

[10] = AUC (0 to infinity) in rat at 10 mg/kg, po administered with 0.4% HPMC; assay type: ADME, organism-based; set-up: time infinity, dose 10 mg/kg, route oral; conditions: plasma
In short: (§4)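 Rats (n = 3) were dosed orally at 10 mg/kg in either 20% HPβCD or 0.4% HPMC. AUC(0−∞), Cmax, Tmax and T1/2 were taken from the oral profile, with averaged values. Bioavailability (F) was referenced to iv dosing at 5 mg/kg.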

[11] = Volume of distribution at steady state in dog at 2.5 mg/kg, iv administered with 0.4% HPMC; assay type: ADME, organism-based, Canis lupus familiaris; set-up: dose 2.5 mg/kg, route intravenous; conditions: in vivo, read-out: Vdss
In short: as §2

[12] = Clearance in rat at 5 mg/kg, iv administered with 0.4% HPMC; assay type: ADME, organism-based; set-up: dose 5 mg/kg, route intravenous; conditions: in vivo
In short: as §2

[13] = Tmax in rat at 10 mg/kg, po administered with 0.4% HPMC; assay type: ADME, organism-based; set-up: dose 10 mg/kg, route oral; conditions: in vivo
In short: as §4

[14] = Cmax in rat at 10 mg/kg, po administered with 0.4% HPMC; assay type: ADME, organism-based; set-up: dose 10 mg/kg, route oral; conditions: in vivo
In short: as §4

[15] = Oral bioavailability in dog at 5 mg/kg administered with 0.4% HPMC; conditions: in vivo
Mus musculus [16] = assay: Antialzheimer activity in po dosed transgenic CRND8 mouse assessed as decrease of amyloid beta-40 level in cortex after 3 hrs; assay type: functional
In short: (§5)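 CRND8 mice received a single acute oral dose. Plasma and cortical Aβ40 were measured at the 3 h time point, and ED50 was derived from the dose response.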

[17] = Half life in rat at 10 mg/kg, po administered with 0.4% HPMC; assay type: ADME, organism-based; set-up: dose 10 mg/kg, route oral; conditions: in vivo
In short: as §4

[18] = Volume of distribution at steady state in rat at 5 mg/kg, iv administered with 0.4% HPMC; assay type: ADME, organism-based; set-up: dose 5 mg/kg, route intravenous; conditions: in vivo, read-out: Vdss
In short: as §2

[19] = Cmax in monkey at 5 mg/kg, po administered with 0.4% HPMC; conditions: rhesus monkey, in vivo
[20] = Clearance in monkey at 2.5 mg/kg, iv administered with 0.4% HPMC; assay type: ADME, organism-based, Macaca mulatta; set-up: dose 2.5 mg/kg, route intravenous; conditions: rhesus monkey, in vivo
In short: as §2

Mus musculus [21] = assay: Antialzheimer activity in B6C3F1 mouse assessed as reduction of amyloid beta-40 level in plasma at 30 mg/kg, po after 3 hrs; assay type: functional; set-up: scale not given: the % may be the effect or the level left
In short: (§6)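 B6C3F1 mice were dosed orally at 10 or 30 mg/kg. Aβ40 in plasma and cortex was measured 3 h after dosing and expressed as % change, with lowering shown as negative.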

[22] = AUC (0 to infinity) in dog at 5 mg/kg, po administered with 0.4% HPMC; conditions: plasma
Mus musculus [23] = assay: Antialzheimer activity in B6C3F1 mouse assessed as reduction of amyloid beta-40 level in cortex at 30 mg/kg, po after 3 hrs; assay type: functional; set-up: scale not given: the % may be the effect or the level left
In short: as §6

[24] = Volume of distribution at steady state in monkey at 2.5 mg/kg, iv administered with 0.4% HPMC; assay type: ADME, organism-based, Macaca mulatta; set-up: dose 2.5 mg/kg, route intravenous; conditions: rhesus monkey, in vivo, read-out: Vdss
In short: as §2

Presenilin-1 [25] = biological target: T1, Presenilin-1; assay: Inhibition of PS1 gamma-secretase expressed in HEK cells harboring Awe-Lon gene assessed as notch cleavage; assay type: cell-based, HEK293
[26] = Half life in rat at 10 mg/kg, po administered with 20% HPbetaCD; assay type: ADME, organism-based; set-up: dose 10 mg/kg, route oral; conditions: in vivo
In short: as §4

[27] = Tmax in dog at 5 mg/kg, po administered with 0.4% HPMC; conditions: in vivo
[28] = Selectivity ratio of IC50 for PS2 gamma-secretase to IC50 for PS1 gamma-secretase
In short: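 Inhibitors were tested against reconstituted γ-secretase complexes containing PS1 or PS2. The result is expressed as the PS2/PS1 ratio of IC50 values.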

[29] = Tmax in rat at 10 mg/kg, po administered with 20% HPbetaCD; assay type: ADME, organism-based; set-up: dose 10 mg/kg, route oral; conditions: in vivo
In short: as §4

[30] = Oral bioavailability in rat at 10 mg/kg administered with 0.4% HPMC; assay type: ADME, organism-based; conditions: in vivo
In short: as §4

Mus musculus [31] = assay: Antialzheimer activity in po dosed transgenic CRND8 mouse assessed as decrease of amyloid beta-40 level in plasma administered bid for 6 days; assay type: functional; conditions: 144 h
In short: as §3

[32] = Clearance in rat at 5 mg/kg, iv administered with 20% HPbetaCD; assay type: ADME, organism-based; set-up: dose 5 mg/kg, route intravenous; conditions: in vivo
In short: as §2

Canis familiaris [33] = species on record: Canis familiaris; assay: Antialzheimer activity in dog assessed as decrease of amyloid beta-40 level in cortex; assay type: functional, organism-based; conditions: Canis lupus familiaris
[34] = Oral bioavailability in monkey at 5 mg/kg administered with 0.4% HPMC; conditions: rhesus monkey, in vivo
Presenilin-2 = Presenilin-2 (Homo sapiens, UniProt P49810); assay: Inhibition of PS2 gamma-secretase expressed in HEK cells harboring Awe-Lon gene assessed as reduction of amyloid beta-42 production; assay type: cell-based, HEK293
Chain of Presenilin-2 (P49810 1-297 limits assumed): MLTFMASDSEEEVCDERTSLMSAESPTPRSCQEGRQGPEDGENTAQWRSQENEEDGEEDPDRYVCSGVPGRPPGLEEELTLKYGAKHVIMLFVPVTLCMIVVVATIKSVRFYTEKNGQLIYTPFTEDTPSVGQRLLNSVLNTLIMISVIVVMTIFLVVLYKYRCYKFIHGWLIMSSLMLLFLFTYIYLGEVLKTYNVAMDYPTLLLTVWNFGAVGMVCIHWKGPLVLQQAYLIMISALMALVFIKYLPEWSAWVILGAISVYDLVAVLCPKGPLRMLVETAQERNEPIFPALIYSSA
Chain of Presenilin-2 (P49810 298-448 limits assumed): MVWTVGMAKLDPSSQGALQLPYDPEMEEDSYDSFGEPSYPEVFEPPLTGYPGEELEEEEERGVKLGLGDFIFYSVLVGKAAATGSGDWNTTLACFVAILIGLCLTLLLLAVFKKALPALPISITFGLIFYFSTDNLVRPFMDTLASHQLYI

Mus musculus [35] = assay: Antialzheimer activity in po dosed transgenic CRND8 mouse assessed as decrease of amyloid beta-40 level in plasma after 3 hrs; assay type: functional
In short: as §5

[36] = Cmax in rat at 10 mg/kg, po administered with 20% HPbetaCD; assay type: ADME, organism-based; set-up: dose 10 mg/kg, route oral; conditions: in vivo
In short: as §4

[37] = AUC (0 to infinity) in rat at 10 mg/kg, po administered with 20% HPbetaCD; assay type: ADME, organism-based; set-up: time infinity, dose 10 mg/kg, route oral; conditions: plasma
In short: as §4

Presenilin-1 [38] = biological target: T1, Presenilin-1; assay: Inhibition of PS1 gamma-secretase expressed in HEK cells harboring Awe-Lon gene assessed as reduction of amyloid beta-40 production; assay type: cell-based, HEK293
In short: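 Cell-based Aβ40 production assay in HEK293 cells carrying APP Awe-Lon. IC50 was the average of at least two determinations, with standard deviation 20%.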

[39] = AUC (0 to infinity) in monkey at 5 mg/kg, po administered with 0.4% HPMC; conditions: rhesus monkey, plasma
[40] = Cmax in dog at 5 mg/kg, po administered with 0.4% HPMC; conditions: in vivo
[41] = Volume of distribution at steady state in rat at 5 mg/kg, iv administered with 20% HPbetaCD; assay type: ADME, organism-based; set-up: dose 5 mg/kg, route intravenous; conditions: in vivo, read-out: Vdss
In short: as §2

[42] = Oral bioavailability in rat at 10 mg/kg administered with 20% HPbetaCD; assay type: ADME, organism-based; conditions: in vivo
In short: as §4

Mus musculus [43] = assay: Toxicity in po dosed transgenic CRND8 mouse assessed as reduction in thymus size administered bid for 6 days; assay type: organism-based; conditions: in vivo, 144 h
In short: as §1

What does the source list for `CS(=O)(=O)CC[C@@H]1OCC[C@@]2(S(=O)(=O)c3ccc(Cl)cc3)c3c(F)ccc(F)c3OC[C@@H]12`?
half-life [1]: 4.6 h; Activity (Canis familiaris [2]): Active; IC50 (Presenilin-1 [3]): 1.3 nM; Activity (Mus musculus [4]): Non-toxic; Activity (Canis familiaris [5]): Active; Tmax [6]: 1.7 h; clearance [7]: 1.7 mL/min/kg; half-life [8]: 23.9 h; ED50 (Mus musculus [9]): 0.3 mg/kg; AUC(0-inf) [10]: 1 µM·h; Vd [11]: 3.1 L/kg; clearance [12]: 20.8 mL/min/kg; Tmax [13]: 0.3 h; Cmax [14]: 240 nM; bioavailability [15]: 86%; ED50 (Mus musculus [16]): 0.4 mg/kg; half-life [17]: 1 h; Vd [18]: 3.4 L/kg; Cmax [19]: 1390 nM; clearance [20]: 8.2 mL/min/kg; Activity (Mus musculus [21]): 89%; AUC(0-inf) [22]: 85.6 µM·h; Activity (Mus musculus [23]): 78%; Vd [24]: 1.9 L/kg; IC50 (Presenilin-1 [25]): 46 nM; half-life [26]: 1.1 h; Tmax [27]: 2 h; Ratio IC50 [28]: 25; Tmax [29]: 0.7 h; bioavailability [30]: 6.4%; ED50 (Mus musculus [31]): 0.4 mg/kg; clearance [32]: 69 mL/min/kg; Activity (Canis familiaris [33]): Active; bioavailability [34]: 45%; IC50 (Presenilin-2): 1 nM; ED50 (Mus musculus [35]): 0.5 mg/kg; Cmax [36]: 650 nM; AUC(0-inf) [37]: 1.4 µM·h; IC50 (Presenilin-1 [38]): 4 nM; AUC(0-inf) [39]: 8.9 µM·h; Cmax [40]: 2740 nM; Vd [41]: 5.4 L/kg; bioavailability [42]: 29%; Activity (Mus musculus [43]): Non-toxic

With `CNC(=O)OCC[C@@H]1OCC[C@@]2(S(=O)(=O)c3ccc(Cl)cc3)c3c(F)ccc(F)c3OC[C@@H]12` (racemic) as the compound, how does the IC50 (Presenilin-1 [3]) read?
Its IC50 is 8 nM.

What about the Ratio IC50 [28] of the same compound?
Its Ratio IC50 is 3.

What about the IC50 (Presenilin-2) of the same compound?
Its IC50 is 6 nM.

What about the IC50 (Presenilin-1 [38]) of the same compound?
Its IC50 is 8 nM.

Which Ratio IC50 [28] does the source give for `CC(C)S(=O)(=O)CC[C@@H]1OCC[C@@]2(S(=O)(=O)c3ccc(Cl)cc3)c3c(F)ccc(F)c3OC[C@@H]12` (racemic) here?
The Ratio IC50 was 6.

Which IC50 (Presenilin-1 [3]) does the source give for `CS(=O)(=O)CC[C@H]1OCC[C@]2(S(=O)(=O)c3ccc(Cl)cc3)c3c(F)ccc(F)c3OC[C@H]12` here?
The IC50 was 377 nM.

For `O=S(=O)(c1ccc(Cl)cc1)[C@@]12CCO[C@@H](CCO)[C@@H]1COc1c(F)ccc(F)c12`, which IC50 (Presenilin-1 [3]) is on record?
Its IC50 is 20 nM.

What about the IC50 (Presenilin-2) of the same compound?
Its IC50 is 8 nM.

And the IC50 (Presenilin-1 [38])?
Its IC50 is 18 nM.

For `CCNC(=O)OCC[C@@H]1OCC[C@@]2(S(=O)(=O)c3ccc(Cl)cc3)c3c(F)ccc(F)c3OC[C@@H]12` (racemic), which IC50 (Presenilin-1 [3]) is on record?
Its IC50 is 24 nM.

What about the IC50 (Presenilin-2) of the same compound?
Its IC50 is 20 nM.

What about the IC50 (Presenilin-1 [38]) of the same compound?
Its IC50 is 48 nM.
